Source: article PMC2190579 (The Journal of Cell Biology, 2001)

Key:
wild-type P2Y2R [1] = assay: FAK phosphorylation in 1321N1 transfectants; format: cell-based, human
wild-type P2Y2R [2] = assay: ERK1/2 phosphorylation in 1321N1 transfectants; format: cell-based, human
Procedure, shortened: (§1)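 1321N1 astrocytoma cells stably expressing HA-tagged P2Y2R (retroviral pLXSN, G418-selected) were grown to 80% confluence and serum-starved 24 h at 37°C. They were preincubated 30 min with buffer or 10 μM BAPTA-AM, then given 100 μM UTP. Lysates were run on 7.5% SDS-PAGE and immunoblotted for phospho-p42/p44 ERK1/2. Chemiluminescence was quantitated and normalised by reprobing for total ERK1/2.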

P2Y2R (wild-type) = assay: Calcium mobilization; format: cell-based, human
wild-type P2Y2R [3] = assay: IP assay; format: cell-based, human; conditions: overnight treatment with peptide; not shown
Procedure, shortened: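 Wild-type P2Y2R 1321N1 transfectants were labelled 24 h with 2 μCi [3H]inositol (20 Ci/mmol) in serum-free, inositol-free DME. Cells were washed and held 30 min at 37°C in 30 mM LiCl buffer, then stimulated 10 min with UTP. Extraction used ice-cold 10% perchloric acid with neutralisation. Inositol phosphates were separated on Dowex columns and counted by liquid scintillation.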

[4] = target: αVβ3 integrin (human (endogenous in K562)) (UniProt P06756); assay: ligand-coated bead binding to cells
[5] = target: αVβ5 integrin (human (endogenous in K562)) (UniProt P06756); assay: ligand-coated bead binding to cells
P2Y1R (wild-type) = P2Y1R (wild-type) (Meleagris gallopavo, UniProt P49652); assay: Calcium mobilization; format: cell-based, turkey; conditions: read-out: EC50 (for Ca^2+ mobilization); 1321N1 cells; mean ± SEM (n = 3)
P2Y1R (F^119 ↦ R) = P2Y1R (F^119 ↦ R) (Meleagris gallopavo, UniProt P49652, F108R); assay: Calcium mobilization; format: cell-based, turkey; conditions: read-out: EC50 (for Ca^2+ mobilization); 1321N1 cells; mean ± SEM (n = 3)
P2Y1R (D^116 ↦ E) = P2Y1R (D^116 ↦ E) (Meleagris gallopavo, UniProt P49652, D105E); assay: Calcium mobilization; format: cell-based, turkey; conditions: read-out: EC50 (for Ca^2+ mobilization); 1321N1 cells; mean ± SEM (n = 3)
P2Y1R (D^121 ↦ E) = P2Y1R (D^121 ↦ E) (Meleagris gallopavo, UniProt P49652, D110E); assay: Calcium mobilization; format: cell-based, turkey; conditions: read-out: EC50 (for Ca^2+ mobilization); 1321N1 cells; mean ± SEM (n = 3)
RGE mutant P2Y2R [6] = assay: FAK phosphorylation in 1321N1 transfectants; format: cell-based, human; conditions: 1 mM UTP after 30 min preincubation with 10 μM BAPTA-AM
Procedure, shortened: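 Serum-starved (24 h, 37°C) 1321N1 cells stably expressing HA-tagged P2Y2R constructs were preincubated 30 min with buffer or 10 μM BAPTA-AM, then stimulated with 1 mM UTP. Cells were lysed in RIPA buffer and FAK was immunoprecipitated. Tyrosine phosphorylation was detected by anti-phosphotyrosine immunoblot after 7.5% SDS-PAGE, with chemiluminescence read-out. Three to six experiments.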

RGE mutant P2Y2R [7] = assay: ERK1/2 phosphorylation in 1321N1 transfectants; format: cell-based, human; conditions: 100 μM UTP after 30 min preincubation with 10 μM BAPTA-AM
Procedure, shortened: as §1

[8] = target: P2Y2R (D^97 ↦ E), RGE mutant (Homo sapiens, UniProt P41231, D97E); assay: Calcium mobilization; format: cell-based; conditions: 1321N1 cells
K562 cells = assay: Fluorescence-activated cell sorting of integrin surface expression; format: cell-based, human; conditions: overnight treatment with 100 nM PDBu
[9] = system: K562 erythroleukemia cells; assay: Ligand-coated bead-binding assay; format: cell-based, human; conditions: number of beads bound per 100 cells; 1 h at 37°C; mean ± SEM
[10] = overnight (18 h) with 100 μM peptide, 1 μM UTP 5 min
[11] = overnight (18 h) with 100 μM peptide, 10 nM UTP 5 min
[12] = shorter incubation periods than overnight, not shown

P2Y2R (D^97 ↦ E), RGE mutant, sequence (P41231 whole entry D97E): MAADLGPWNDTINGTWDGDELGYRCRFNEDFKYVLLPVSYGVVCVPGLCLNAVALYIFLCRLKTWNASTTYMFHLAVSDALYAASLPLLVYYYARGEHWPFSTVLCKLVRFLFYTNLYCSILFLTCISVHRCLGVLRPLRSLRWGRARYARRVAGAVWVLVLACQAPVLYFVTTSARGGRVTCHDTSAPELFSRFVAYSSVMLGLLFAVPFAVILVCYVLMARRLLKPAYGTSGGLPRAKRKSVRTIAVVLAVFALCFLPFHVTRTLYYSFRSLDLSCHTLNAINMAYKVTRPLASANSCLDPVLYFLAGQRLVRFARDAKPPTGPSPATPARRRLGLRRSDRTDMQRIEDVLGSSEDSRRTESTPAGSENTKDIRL
P2Y1R (F^119 ↦ R), sequence (P49652 whole entry F108R): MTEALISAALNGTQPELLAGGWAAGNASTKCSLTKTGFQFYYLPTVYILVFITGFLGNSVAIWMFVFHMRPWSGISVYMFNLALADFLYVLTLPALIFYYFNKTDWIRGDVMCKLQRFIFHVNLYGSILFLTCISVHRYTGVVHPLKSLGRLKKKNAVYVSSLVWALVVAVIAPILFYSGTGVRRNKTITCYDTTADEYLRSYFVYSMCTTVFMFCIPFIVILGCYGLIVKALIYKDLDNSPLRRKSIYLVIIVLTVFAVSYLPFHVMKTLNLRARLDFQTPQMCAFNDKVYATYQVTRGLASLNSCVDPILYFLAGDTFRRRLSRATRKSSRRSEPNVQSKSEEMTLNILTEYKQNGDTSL
P2Y1R (D^121 ↦ E), sequence (P49652 whole entry D110E): as the sequence (P49652 whole entry F108R) above, with R108F, D110E counted along it
αVβ5 integrin (human (endogenous in K562)), sequence (P06756 31-1048, chain 1 of 2): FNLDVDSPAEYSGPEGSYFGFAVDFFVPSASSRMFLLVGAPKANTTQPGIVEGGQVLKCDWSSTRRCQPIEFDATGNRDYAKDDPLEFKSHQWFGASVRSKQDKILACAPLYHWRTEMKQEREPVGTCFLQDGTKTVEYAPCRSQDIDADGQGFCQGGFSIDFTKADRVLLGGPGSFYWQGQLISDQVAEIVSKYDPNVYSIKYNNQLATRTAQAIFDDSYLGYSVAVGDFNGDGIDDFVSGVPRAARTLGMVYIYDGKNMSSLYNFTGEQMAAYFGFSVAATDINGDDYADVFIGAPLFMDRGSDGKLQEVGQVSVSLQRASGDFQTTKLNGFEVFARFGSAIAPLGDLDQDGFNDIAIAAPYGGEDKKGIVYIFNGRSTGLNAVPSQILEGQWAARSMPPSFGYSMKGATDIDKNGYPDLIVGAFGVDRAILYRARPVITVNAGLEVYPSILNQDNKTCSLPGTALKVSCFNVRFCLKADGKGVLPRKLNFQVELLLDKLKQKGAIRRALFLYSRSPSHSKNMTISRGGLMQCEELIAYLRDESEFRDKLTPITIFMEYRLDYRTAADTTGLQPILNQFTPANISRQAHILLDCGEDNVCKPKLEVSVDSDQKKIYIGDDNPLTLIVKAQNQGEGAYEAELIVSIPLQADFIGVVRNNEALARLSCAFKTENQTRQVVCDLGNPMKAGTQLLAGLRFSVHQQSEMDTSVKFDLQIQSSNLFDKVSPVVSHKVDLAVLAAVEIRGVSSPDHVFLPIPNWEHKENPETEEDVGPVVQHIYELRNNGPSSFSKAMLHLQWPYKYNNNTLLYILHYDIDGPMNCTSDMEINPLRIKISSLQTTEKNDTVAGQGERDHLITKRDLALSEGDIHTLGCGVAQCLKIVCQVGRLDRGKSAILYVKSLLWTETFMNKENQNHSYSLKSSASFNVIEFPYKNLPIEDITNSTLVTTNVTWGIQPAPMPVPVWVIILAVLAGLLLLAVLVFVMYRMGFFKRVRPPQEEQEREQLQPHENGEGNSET
αVβ5 integrin (human (endogenous in K562)), sequence (P18084 24-799, chain 2 of 2, further chain): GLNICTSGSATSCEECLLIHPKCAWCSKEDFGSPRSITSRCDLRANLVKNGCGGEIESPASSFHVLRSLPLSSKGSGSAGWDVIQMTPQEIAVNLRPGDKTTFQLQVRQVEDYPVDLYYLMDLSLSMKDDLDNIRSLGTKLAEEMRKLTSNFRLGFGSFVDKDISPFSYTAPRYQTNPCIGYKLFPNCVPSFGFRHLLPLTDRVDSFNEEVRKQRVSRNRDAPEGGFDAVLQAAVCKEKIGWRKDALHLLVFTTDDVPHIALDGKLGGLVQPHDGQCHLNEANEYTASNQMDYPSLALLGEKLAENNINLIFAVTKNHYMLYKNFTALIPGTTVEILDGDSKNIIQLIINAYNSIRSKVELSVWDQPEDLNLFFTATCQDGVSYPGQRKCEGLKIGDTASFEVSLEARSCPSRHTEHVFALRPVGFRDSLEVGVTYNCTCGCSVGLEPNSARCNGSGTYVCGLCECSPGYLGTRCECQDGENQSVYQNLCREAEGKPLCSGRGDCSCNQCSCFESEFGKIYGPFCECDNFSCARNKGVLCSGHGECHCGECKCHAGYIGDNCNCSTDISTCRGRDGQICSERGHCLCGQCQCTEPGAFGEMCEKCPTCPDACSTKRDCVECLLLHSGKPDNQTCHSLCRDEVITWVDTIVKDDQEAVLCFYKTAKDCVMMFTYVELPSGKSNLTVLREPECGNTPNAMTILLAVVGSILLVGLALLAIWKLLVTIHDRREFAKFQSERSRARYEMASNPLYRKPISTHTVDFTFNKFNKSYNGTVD
αVβ3 integrin (human (endogenous in K562)), sequence (P06756 31-1048, chain 1 of 2): as the sequence (P06756 31-1048, chain 1 of 2) above
αVβ3 integrin (human (endogenous in K562)), sequence (P05106 27-788, chain 2 of 2, further chain): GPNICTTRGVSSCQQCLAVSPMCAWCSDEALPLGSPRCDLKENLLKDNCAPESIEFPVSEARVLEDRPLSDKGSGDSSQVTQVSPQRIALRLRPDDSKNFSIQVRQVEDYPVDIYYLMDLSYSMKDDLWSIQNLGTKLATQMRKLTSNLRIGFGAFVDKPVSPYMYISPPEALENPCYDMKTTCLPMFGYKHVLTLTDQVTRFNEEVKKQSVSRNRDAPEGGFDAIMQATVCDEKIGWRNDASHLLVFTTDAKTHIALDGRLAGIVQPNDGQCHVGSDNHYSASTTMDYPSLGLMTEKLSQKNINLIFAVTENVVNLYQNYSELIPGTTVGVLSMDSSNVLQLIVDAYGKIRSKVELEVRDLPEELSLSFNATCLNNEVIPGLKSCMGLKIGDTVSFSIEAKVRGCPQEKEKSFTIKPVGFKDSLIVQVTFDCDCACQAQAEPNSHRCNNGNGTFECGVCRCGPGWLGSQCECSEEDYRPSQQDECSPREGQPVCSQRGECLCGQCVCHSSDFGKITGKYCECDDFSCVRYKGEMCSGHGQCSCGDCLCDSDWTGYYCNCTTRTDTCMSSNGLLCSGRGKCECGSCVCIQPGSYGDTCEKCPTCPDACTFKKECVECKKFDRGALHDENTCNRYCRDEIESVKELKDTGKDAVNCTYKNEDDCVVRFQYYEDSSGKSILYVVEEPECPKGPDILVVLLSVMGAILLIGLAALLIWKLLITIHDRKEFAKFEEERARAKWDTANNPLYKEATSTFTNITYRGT
P2Y1R (wild-type), sequence (P49652 whole entry): as the sequence (P49652 whole entry F108R) above, with R108F counted along it
P2Y1R (D^116 ↦ E), sequence (P49652 whole entry D105E): as the sequence (P49652 whole entry F108R) above, with D105E, R108F counted along it

RGES
Effect on P2Y2R-mediated FAK phosphorylation (wild-type P2Y2R [1]; [10]): no effect
Effect on P2Y2R-mediated ERK1/2 phosphorylation (wild-type P2Y2R [2]; [11]): no effect

RGDS
Effect on P2Y2R-mediated FAK phosphorylation (wild-type P2Y2R [1]; [10]): inhibited
Effect on P2Y2R-mediated FAK phosphorylation (wild-type P2Y2R [1]; [12]): did not cause inhibition
Effect on P2Y2R-mediated Ca^2+ mobilization (P2Y2R (wild-type); overnight treatment with peptide, not shown): not inhibited
Effect on P2Y2R-mediated ERK1/2 phosphorylation (wild-type P2Y2R [2]; [11]): inhibited
Effect on P2Y2R-mediated ERK1/2 phosphorylation (wild-type P2Y2R [2]; [12]): did not cause inhibition
Effect on P2Y2R-mediated IP formation (wild-type P2Y2R [3]): not inhibited

human vitronectin (ligand)
adhesion index (AI, beads bound per 100 K562 cells) (beads bound per 100 cells) [4]: 300
adhesion index (AI, beads bound per 100 K562 cells) (beads bound per 100 cells) [5]: 300

Nc1ncnc2c1ncn2[C@@H]1O[C@H](COP(=O)(O)OP(=O)(O)O)[C@@H](O)[C@H]1O [ADP]
EC50 (P2Y1R (wild-type)): 0.06 ± 0.01 µM
EC50 (P2Y1R (F^119 ↦ R)): 2.02 ± 0.27 µM
EC50 (P2Y1R (D^116 ↦ E)): 0.06 ± 0.01 µM
EC50 (P2Y1R (D^121 ↦ E)): 0.08 ± 0.01 µM

O=C(O)CN(CC(=O)O)c1ccccc1OCCOc1ccccc1N(CC(=O)O)CC(=O)O [BAPTA, 1,2-bis(2-aminophenoxy)ethane-N,N,N′,N′-tetraacetic acid]
Effect on UTP-induced FAK phosphorylation (wild-type P2Y2R [1]; 1 mM UTP after 30 min preincubation with 10 μM BAPTA-AM): inhibited
Effect on UTP-induced FAK phosphorylation (RGE mutant P2Y2R [6]): inhibited
Effect on UTP-induced ERK1/2 phosphorylation (wild-type P2Y2R [2]; 100 μM UTP after 30 min preincubation with 10 μM BAPTA-AM): partially inhibited
Effect on UTP-induced ERK1/2 phosphorylation (RGE mutant P2Y2R [7]): not affected

Nc1ncnc2c1ncn2[C@@H]1O[C@H](COP(=O)(O)OP(=O)(O)OP(=O)(O)O)[C@@H](O)[C@H]1O [ATP]
EC50 ([8]; read-out: EC50 (for Ca^2+ mobilization), mean ± SEM (n = 3)): 785 ± 125 µM
EC50 (P2Y2R (wild-type); read-out: EC50 (for Ca^2+ mobilization), 1321N1 cells, mean ± SEM (n = 3)): 0.85 ± 0.13 µM

CCCC(=O)O[C@@H]1[C@@H](C)[C@@]2(O)[C@@H](C=C(CO)C[C@]3(O)C(=O)C(C)=C[C@@H]23)[C@@H]2C(C)(C)[C@]12OC(=O)CCC [PDBu, phorbol dibutyrate]
Fluorescence intensity or percentage of cells stained by antiintegrin antibodies (α5, αVβ5, β3) (K562 cells): did not increase

pertussis toxin
Effect on Ca^2+ mobilization ([8]; 200 ng/ml PTX overnight, 100 μM UTP): insensitive
Inhibition of Ca^2+ mobilization (P2Y2R (wild-type); 200 ng/ml PTX overnight, 1 μM UTP, 1321N1 cells): 30%

fibronectin
AI (adhesion index) of ligand-coated beads bound to K562 cells [9]: 318 ± 14

B1: vitronectin: human vitronectin purchased from Calbiochem, coated on latex beads (protein, UniProt P04004 20-478, looked up)
Vitronectin: DQESCKGRCTEGFNVDKKCQCDELCSYYQSCCTDYTAECKPQVTRGDVFTMPEDEYTVYDDGEEKNNATVHEQVGGPSLTSDLQAQSKGNPEQTPVLKPEEEAPAPEVGASKPEGIDSRPETLHPGRPQPPAEEELCSGKPFDAFTDLKNGSLFAFRGQYCYELDEKAVRPGYPKLIRDVWGIEGPIDAAFTRINCQGKTYLFKGSQYWRFEDGVLDPDYPRNISDGFDGIPDNVDAALALPAHSYSGRERVYFFKGKQYWEYQFQHQPSQEECEGSSLSAVFEHFAMMQRDSWEDIFELLFWGRTSAGTRQPQFISRDWHGVPGQVDAAMAGRIYISGMAPRPSLAKKQRFRHRNRKGYRSQRGHSRGRNQNSRRPSRATWLSLFSSEESNLGANNYDDYRMDWLVPATCEPIQSVFFFSGDKYYRVNLRTRRVDTVDPPYPRSIAQYWLGCPAPGHL
modifications: coated on latex beads
AI (adhesion index) of ligand-coated beads bound to K562 cells [9]: 300 ± 28
